Measured values as given in ChEMBL document CHEMBL1140131, “Synthesis and in vitro evaluation of 5-[(18)f]fluoroalkyl pyrimidine nucleosides for molecular imaging of herpes simplex virus type 1 thymidine kinase reporter gene expression” (J Med Chem, 2008).

Legend:
[1] = Cellular uptake in HSV1-tk gene overexpressing RG2TK+ cells assessed per 10^6 cells at 0.2 MBq after 2 hrs; format: ADME; conditions: rat
Procedure, shortened: (§1)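 RG2 rat glioma cells transduced with HSV1-tk (kept in G418 250 mg/L), 5 × 10^5 cells/well, grown 24 h, then incubated at 37 °C in serum-free medium with ~0.02 MBq [125I]FIAU or ~0.2 MBq 18F-tracer. Sampled at 5–120 min. After cold PBS washes and trypsinization, cell-bound activity was gamma counted and normalized to viable (trypan blue) cells and to total dose. Mean ± S.D., ≥3 experiments in duplicate.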

[2] = Lipophilicity, log P at pH 7.4; format: physicochemical; conditions: buffer
Procedure, shortened: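 Radiolabelled nucleoside (20 μL in water) was partitioned between 3 g 1-octanol and 3 g 0.1 M NaH2PO4 buffer, pH 7.4. The mixture was vortexed 3 min at room temperature, then centrifuged 5 min. Weighed 0.5 g samples of each layer were gamma counted, and the octanol layer was repartitioned until values were consistent. log P was taken as the log of the ratio of cpm/g octanol to cpm/g buffer. Triplicate, repeated three times.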

[3] = test system: RG2; experiment: Cellular uptake in RG2 cells assessed per 10^6 cells at 0.2 MBq after 2 hrs; format: ADME, cell-based; conditions: rat, rg2, 2 h
Procedure, shortened: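 Wild-type RG2 rat glioma monolayers (5 × 10^5 cells/well, 24 h growth) were incubated at 37 °C in 0.5 mL serum-free medium with about 0.2 MBq (5 μCi) of 18F-labelled nucleoside (SA 18.5–925 GBq/μmol). After 2 h they were washed with cold PBS, trypsinized and viable cells counted by trypan blue. Gamma counts (400–1600 keV) were normalized to viable cell number and to total activity, expressed as % per 10^6 cells. Three or more experiments, each in duplicate.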

[4] = test system: RG2; experiment: Selectivity index, ratio of cellular uptake in HSV1-tk gene overexpressing RG2TK+ cells to cellular uptake in RG2 cells; format: functional, Rattus norvegicus
Procedure, shortened: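 Tracer uptake measured in parallel in HSV1-tk-transduced RG2TK+ and wild-type RG2 glioma cells: 37 °C, serum-free medium, ~0.2 MBq 18F-tracer. Activity was gamma counted and normalized to viable cells and dose. The index is the average ratio of accumulation in RG2TK+ to accumulation in RG2.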

[5] = Inhibition of [125I]FIAU uptake in RG2TK+ cells overexpressing HSV1-tk gene; format: functional, cell-based; conditions: Rattus norvegicus
Procedure, shortened: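 HSV1-tk-expressing RG2TK+ glioma cells incubated 2 h with [125I]FIAU plus inhibitor at 0–300 μM. Cell-associated radioactivity measured. IC50 is the concentration giving 50% inhibition of [125I]FIAU uptake; mean ± S.D. of at least three experiments in duplicate.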

[6] = Cytotoxicity against HSV1-tk gene overexpressing RG2TK+ cells after 72 hrs by MTT assay; format: cell-based; conditions: rat
Procedure, shortened: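 RG2TK+ cells (HSV1-tk-transduced rat glioma) seeded at 1.5 × 10^3 cells/well overnight, then exposed to drug at 0.001–1000 μmol/L in quadruplicate for 72 h at 37 °C. MTT (1 mg/mL) added for 3 h; formazan dissolved in DMSO and read at 490 nm (650 nm reference). Blanks subtracted; growth given as % of untreated control. CC50 reported as mean ± S.E.M. of three experiments in duplicate.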

[7] = test system: RG2; experiment: Cytotoxicity against RG2 cells after 72 hrs by MTT assay; format: cell-based; conditions: rat, rg2, 72 h
Procedure, shortened: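 RG2 cells were seeded at 1.5 × 10^3/well, left overnight, then exposed to drug at 0.001–1000 μmol/L in culture medium, in quadruplicate, for 72 h at 37 °C. MTT (1 mg/mL) was added for 3 h and the formazan dissolved in DMSO. Absorbance was read at 490 nm with a 650 nm reference, blank subtracted, and growth given as % of untreated control. CC50 was taken as mean of three experiments.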

[8] = Cellular uptake in HSV1-tk gene overexpressing RG2TK+ cells assessed per 10^6 cells at 0.02 MBq after 2 hrs; format: ADME; conditions: rat; procedure, shortened: as §1
[9] = test system: RG2; experiment: Cellular uptake in RG2 cells assessed per 10^6 cells at 0.02 MBq after 2 hrs; format: ADME, cell-based; conditions: rat, rg2, 2 h
Procedure, shortened: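 Wild-type RG2 rat glioma monolayers (5 × 10^5 cells/well, grown 24 h at 37 °C in DMEM, 10% FBS) washed with warm PBS, then incubated at 37 °C in 0.5 mL serum-free medium with about 0.02 MBq [125I]FIAU (SA 2,200 Ci/mmol). After 2 h, cells were washed with cold PBS, trypsinized and counted for viability by trypan blue. Cell-associated gamma counts were normalized to viable cells and to activity added, given as % per 10^6 cells. Three or more experiments, each in duplicate.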

SMILES: O=c1[nH]c(=O)n([C@H]2C[C@H](O)[C@@H](CO)O2)cc1CCCC[18F]
- Drug uptake [1]: 8.4%
- logD [2]: -0.24
- Drug uptake [3]: 0.59%
- Ratio [4]: 14.9

SMILES: O=c1[nH]c(=O)n([C@@H]2O[C@H](CO)[C@@H](O)[C@@H]2F)cc1CCC[18F]
- Drug uptake [1]: 1.9%
- logD [2]: -0.12
- Drug uptake [3]: 0.38%
- Ratio [4]: 5

SMILES: O=c1[nH]c(=O)n([C@@H]2O[C@H](CO)[C@@H](O)[C@@H]2F)cc1CCCCC[18F]
- Drug uptake [1]: 1.2%
- logD [2]: 0.74
- Drug uptake [3]: 0.24%
- Ratio [4]: 5.5

SMILES: O=c1[nH]c(=O)n([C@@H]2O[C@H](CO)[C@@H](O)[C@@H]2F)cc1CCCF
- IC50 [5]: 51.2 µM
- CC50 [6]: 209 µM
- CC50 [7]: 121 µM

SMILES: O=c1[nH]c(=O)n([C@@H]2O[C@H](CO)[C@@H](O)[C@@H]2F)cc1CCCCF
- IC50 [5]: 23 µM
- CC50 [6]: 346 µM
- CC50 [7]: 355 µM

SMILES: O=c1[nH]c(=O)n([C@@H]2O[C@H](CO)[C@@H](O)[C@@H]2F)cc1[125I]
- Drug uptake [8]: 29.4%
- Drug uptake [9]: 3.4%
- logD [2]: 0.05
- Ratio [4]: 9.9

SMILES: O=c1[nH]c(=O)n([C@H]2C[C@H](O)[C@@H](CO)O2)cc1CCCF
- IC50 [5]: 7.6 µM
- CC50 [6]: > 1000 µM
- CC50 [7]: > 450 µM

SMILES: O=c1[nH]c(=O)n([C@H]2C[C@H](O)[C@@H](CO)O2)cc1CCCCF
- IC50 [5]: 34.5 µM
- CC50 [6]: > 800 µM
- CC50 [7]: > 800 µM

SMILES: O=c1[nH]c(=O)n([C@H]2C[C@H](O)[C@@H](CO)O2)cc1CCCCC[18F]
- Drug uptake [1]: 4.4%
- logD [2]: 0.23
- Drug uptake [3]: 0.23%
- Ratio [4]: 19.9

SMILES: O=c1[nH]c(=O)n([C@H]2C[C@H](O)[C@@H](CO)O2)cc1CCC[18F]
- Drug uptake [1]: 8.2%
- logD [2]: -0.57
- Drug uptake [3]: 0.41%
- Ratio [4]: 20.5

SMILES: O=c1[nH]c(=O)n([C@@H]2O[C@H](CO)[C@@H](O)[C@H]2F)cc1/C=C/[123I]
- logD [2]: 1.22

SMILES: O=c1[nH]c(=O)n([C@@H]2O[C@H](CO)[C@@H](O)[C@@H]2F)cc1CCCCCF
- IC50 [5]: 22.9 µM
- CC50 [6]: 375 µM
- CC50 [7]: > 1000 µM

SMILES: O=c1[nH]c(=O)n([C@@H]2O[C@H](CO)[C@@H](O)[C@@H]2F)cc1/C=C/[123I]
- logD [2]: 1.24

SMILES: O=c1[nH]c(=O)n([C@@H]2O[C@H](CO)[C@@H](O)[C@@H]2F)cc1CCCC[18F]
- Drug uptake [1]: 3.7%
- logD [2]: 0.27
- Drug uptake [3]: 0.66%
- Ratio [4]: 7.8

SMILES: O=c1[nH]c(=O)n([C@H]2C[C@H](O)[C@@H](CO)O2)cc1CCCCCF
- IC50 [5]: 36.8 µM
- CC50 [6]: > 650 µM
- CC50 [7]: > 750 µM

SMILES: O=c1[nH]c(=O)n([C@@H]2O[C@H](CO)[C@@H](O)[C@@H]2F)cc1I [FIALURIDINE]
- IC50 [5]: 0.7 µM
- CC50 [6]: 0.79 µM
- CC50 [7]: 80 µM

SMILES: Nc1nc(O)c2ncn(COC(CO)CO)c2n1 [GANCICLOVIR]
- CC50 [6]: 5.86 µM
- CC50 [7]: 377 µM
